The values that follow come from ChEMBL document CHEMBL5108074 (J Med Chem, 2022).

Usually clearance stands for a measure of how efficiently the substance is removed, as volume per time. Lower therefore signals inefficient removal. As usually defined, the IC50 is the concentration at which inhibition is half-maximal. For orientation: solubility (kinetic) means solubility judged after dilution from a stock solution rather than from solid.

The nature of data set [1]: Apparent permeability of the compound across apical side to basolateral side in human Caco-2 cells incubated for 1 hr by LC-MS/MS analysis. To be noted: caco-2, 1 h.
The nature of data set [2]: Metabolic stability in human liver microsomes assessed as intrinsic clearance per mg of protein measured upto 60 mins in presence of NADPH regenerating system by LC-MS/MS analysis. The class given is ADME, Microsome. Particulars: microsomes, 1 h. In general terms: Liver microsomes are a subcellular fraction often used to study metabolism.
Data set [3] can be described thus: Thermodynamic solubility of the compound in FaSSIF at 1 mg/ml at pH 6.5 measured after 4 hrs. To be noted: simulated gi fluid, pH 6.5, 4 h. The class given is physicochemical. In a few lines: (§1)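 Compound (nominal 1 or 100 mg/mL as free base) added to biorelevant medium preheated to 37 °C: FaSSGF at pH 1.6 or FaSSIF at pH 6.5. Vortexed, then shaken 4 h at 37 °C (~500 rpm). Centrifuged at 15000g for 10 min at 37 °C. Supernatant diluted and quantified against calibration standards. Crystalline material used where stated.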

The nature of data set [4]: Thermodynamic solubility of the compound in FaSSGF at 1 mg/ml at pH 1.6 measured after 4 hrs. The format is physicochemical. Particulars: buffer, pH 1.6, 4 h. In a few lines:
as §1

Data set [5] in a line: Clearance in Sprague-Dawley rat blood at 1 mg/kg, iv measured upto 24 hrs by LC-MS analysis. Particulars: whole blood. The class given is ADME, organism-based. In a few lines: (§2)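 Male Sprague-Dawley rats, two per route, single dose. IV: 1 mg/kg given as 1 mL/kg of a nominal 1 mg/mL formulation in vehicle. PO: 10 mg/kg given as 5 mL/kg of a 2 mg/mL formulation. PK parameters from noncompartmental analysis. Clearance expressed relative to rat liver blood flow of 80 mL/min/kg.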

A short description of data set [6]: Clearance in Beagle dog blood at 1 mg/kg, iv measured upto 24 hrs by LC-MS analysis. The class given is ADME, organism-based, Canis lupus familiaris. To be noted: whole blood.
Data set [7] is described as follows: Clearance in Sprague-Dawley rat assessed as liver blood flow at 1 mg/kg, iv measured upto 24 hrs by LC-MS analysis. The class given is ADME, organism-based. To be noted: in vivo. In a few lines:
as §2

The nature of data set [8]: Clearance in Beagle dog assessed as liver blood flow at 1 mg/kg, iv measured upto 24 hrs by LC-MS analysis. The format is ADME, organism-based, Canis lupus familiaris. To be noted: in vivo.
Data set [9] is described as follows: Volume of distribution at steady state in Beagle dog at 1 mg/kg, po and 1 mg/kg, iv measured upto 24 hrs by LC-MS analysis. The format is ADME, organism-based, Canis lupus familiaris. To be noted: in vivo.
Data set [10] can be described thus: Half life in Sprague-Dawley rat at 10 mg/kg, po and 1 mg/kg, iv measured upto 24 hrs by LC-MS analysis. The format is ADME, organism-based. To be noted: in vivo. In a few lines: as §2
The nature of data set [11]: Half life in Beagle dog at 1 mg/kg, po and 1 mg/kg, iv measured upto 24 hrs by LC-MS analysis. To be noted: in vivo. The class given is ADME, organism-based, Canis lupus familiaris.
The nature of data set [12]: Oral bioavailability in Sprague-Dawley rat at 10 mg/kg measured upto 24 hrs by LC-MS analysis. The class given is ADME, organism-based. Particulars: in vivo. In a few lines: as §2
A short description of data set [13]: Oral bioavailability in Beagle dog at 1 mg/kg measured upto 24 hrs by LC-MS analysis. The class given is ADME, organism-based, Canis lupus familiaris. To be noted: in vivo.
In data set [14] the target is Voltage-gated inwardly rectifying potassium channel KCNH2 (Homo sapiens, UniProt Q12809). The data set can be described thus: Inhibition of hERG expressed in CHO cells by whole cell patch clamp assay. The class given is toxicity, cell-based. In a few lines:
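hERG K+ current recorded by automated whole-cell patch clamp in CHO cells stably expressing hERG. Concentrations tested up to a maximum of 33 μM.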
(In general: Block of hERG is tested as a sign of cardiac risk.)

For another data set, the target named is T1, Cytochrome P450 1A2 (Homo sapiens, UniProt P05177).
T1 sequence (P05177 whole entry): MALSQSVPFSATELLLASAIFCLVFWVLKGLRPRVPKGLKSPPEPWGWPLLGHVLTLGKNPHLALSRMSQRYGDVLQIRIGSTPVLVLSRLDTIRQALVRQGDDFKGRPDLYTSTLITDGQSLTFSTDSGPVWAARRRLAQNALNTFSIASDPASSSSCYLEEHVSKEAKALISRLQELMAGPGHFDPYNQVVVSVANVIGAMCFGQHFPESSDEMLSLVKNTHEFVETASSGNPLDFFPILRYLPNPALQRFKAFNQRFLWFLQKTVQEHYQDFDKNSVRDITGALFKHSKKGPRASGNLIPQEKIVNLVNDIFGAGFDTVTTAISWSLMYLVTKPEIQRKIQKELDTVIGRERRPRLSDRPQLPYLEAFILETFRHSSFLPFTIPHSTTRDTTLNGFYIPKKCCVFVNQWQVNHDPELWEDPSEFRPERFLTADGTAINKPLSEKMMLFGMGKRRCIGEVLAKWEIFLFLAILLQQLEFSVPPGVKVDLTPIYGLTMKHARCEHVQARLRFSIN
In words: Inhibition of CYP1A2 in human liver microsomes assessed as reduction in acetaminophen metabolite formation incubated for 30 mins in presence of NADPH by LC-MS/MS analysis. The class given is ADME, Microsome.

The next data set concerns the target Cytochrome P450 2C9 (Homo sapiens, UniProt P11712). In words: Inhibition of CYP2C9 in human liver microsomes assessed as reduction in 4 hydroxy-diclofenac metabolite formation incubated for 30 mins in presence of NADPH by LC-MS/MS analysis. The format is ADME, Microsome.
A further data set has as its target Cytochrome P450 2C19 (Homo sapiens, UniProt P33261). In words: Inhibition of CYP2C19 in human liver microsomes assessed as reduction in 4-hydroxymephenytoin metabolite formation incubated for 30 mins in presence of NADPH by LC-MS/MS analysis. The class given is ADME, Microsome.
A further data set concerns the target Cytochrome P450 2D6 (Homo sapiens, UniProt P10635). The data set can be described thus: Inhibition of CYP2D6 in human liver microsomes assessed as reduction in dextrorphan metabolite formation incubated for 30 mins in presence of NADPH by LC-MS/MS analysis. The format is ADME, Microsome.
Data set [15] concerns the target T2, Cytochrome P450 3A4 (Homo sapiens, UniProt P08684). In words: Inhibition of CYP3A4 in human liver microsomes assessed as reduction in 6beta-hydroxymidazolam metabolite formation using midazolam as substrate incubated for 30 mins in presence of NADPH by LC-MS/MS analysis. The format is ADME, Microsome.
In data set [16] the target is T2, Cytochrome P450 3A4. In words: Inhibition of CYP3A4 in human liver microsomes assessed as reduction in 6beta-hydroxytestosterone metabolite formation using testosterone as substrate incubated for 30 mins in presence of NADPH by LC-MS/MS analysis. The class given is ADME, Microsome.
Data set [17] has as its target T3, Plasma kallikrein (Homo sapiens, UniProt P03952). The data set can be described thus: Inhibition of DXS induced human whole plasma kallikrein using H-D-Pro-Phe-Arg-AFC as substrate preincubated for 5 mins followed by DXS stimulation by fluorometer analysis. The format is cell-free.
The target in data set [18] is T3, Plasma kallikrein. The data set can be described thus: Inhibition of human plasma kallikrein using H-D-Pro-Phe-Arg-AFC as flurogenic substrate preincubated for 5 mins followed by substrate addition by fluorometer analysis. The format is cell-free.
The nature of data set [19]: Kinetic solubility of the compound in 0.1N HCl.
A short description of data set [20]: Kinetic solubility of the compound in aqueous assay buffer at pH 7.7.
Data set [21] in a line: Thermodynamic solubility of the compound in FaSSIF at 1 mg/ml at pH 6.5 using crystalline form of sample measured after 4 hrs. To be noted: simulated gi fluid, pH 6.5, 4 h. The class given is physicochemical. In a few lines:
as §1

The nature of data set [22]: Thermodynamic solubility of the compound in FaSSGF at 1 mg/ml at pH 1.6 using crystalline form of sample measured after 4 hrs. Particulars: pH 1.6, 4 h. The format is physicochemical. The procedure, abridged: as §1
For the next data set, the target named is Cytochrome P450 2B6 (Homo sapiens, UniProt P20813). The data set can be described thus: Inhibition of CYP2B6 in human liver microsomes assessed as reduction in hydroxybupropion metabolite formation incubated for 30 mins in presence of NADPH by LC-MS/MS analysis. The format is ADME, Microsome.
Cytochrome P450 2B6, sequence (P20813 whole entry): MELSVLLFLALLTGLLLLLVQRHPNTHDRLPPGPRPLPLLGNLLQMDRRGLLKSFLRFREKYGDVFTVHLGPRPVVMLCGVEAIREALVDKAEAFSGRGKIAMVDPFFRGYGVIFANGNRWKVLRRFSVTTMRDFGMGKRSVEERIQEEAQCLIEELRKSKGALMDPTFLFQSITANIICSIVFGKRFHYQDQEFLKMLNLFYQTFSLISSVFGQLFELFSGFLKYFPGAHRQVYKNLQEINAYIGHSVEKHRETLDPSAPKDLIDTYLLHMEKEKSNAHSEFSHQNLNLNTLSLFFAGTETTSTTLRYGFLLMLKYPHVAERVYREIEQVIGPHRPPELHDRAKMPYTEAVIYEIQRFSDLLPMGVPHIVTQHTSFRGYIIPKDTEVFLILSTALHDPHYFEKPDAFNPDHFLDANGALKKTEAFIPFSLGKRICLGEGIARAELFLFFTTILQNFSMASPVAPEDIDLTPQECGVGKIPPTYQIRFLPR
For another data set, the target named is Cytochrome P450 2C8 (Homo sapiens, UniProt P10632). In words: Inhibition of CYP2C8 in human liver microsomes assessed as reduction in 6 alpha-hydroxypaclitaxel metabolite formation incubated for 30 mins in presence of NADPH by LC-MS/MS analysis. The format is ADME, Microsome.
Cytochrome P450 2C8, sequence (P10632 whole entry): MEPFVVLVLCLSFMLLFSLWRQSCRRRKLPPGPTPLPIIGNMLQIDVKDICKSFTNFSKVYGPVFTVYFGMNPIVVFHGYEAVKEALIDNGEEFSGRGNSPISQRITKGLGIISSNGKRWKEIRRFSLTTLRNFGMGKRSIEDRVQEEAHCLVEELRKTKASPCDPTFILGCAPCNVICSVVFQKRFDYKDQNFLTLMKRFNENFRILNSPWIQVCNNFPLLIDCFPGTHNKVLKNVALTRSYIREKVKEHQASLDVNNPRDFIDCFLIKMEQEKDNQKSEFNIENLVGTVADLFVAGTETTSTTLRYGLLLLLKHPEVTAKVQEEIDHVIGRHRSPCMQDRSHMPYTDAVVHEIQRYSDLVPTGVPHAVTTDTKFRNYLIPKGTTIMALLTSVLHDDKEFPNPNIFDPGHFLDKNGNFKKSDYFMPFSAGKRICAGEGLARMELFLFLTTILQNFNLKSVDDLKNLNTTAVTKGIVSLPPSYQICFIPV

T2 sequence (P08684 whole entry): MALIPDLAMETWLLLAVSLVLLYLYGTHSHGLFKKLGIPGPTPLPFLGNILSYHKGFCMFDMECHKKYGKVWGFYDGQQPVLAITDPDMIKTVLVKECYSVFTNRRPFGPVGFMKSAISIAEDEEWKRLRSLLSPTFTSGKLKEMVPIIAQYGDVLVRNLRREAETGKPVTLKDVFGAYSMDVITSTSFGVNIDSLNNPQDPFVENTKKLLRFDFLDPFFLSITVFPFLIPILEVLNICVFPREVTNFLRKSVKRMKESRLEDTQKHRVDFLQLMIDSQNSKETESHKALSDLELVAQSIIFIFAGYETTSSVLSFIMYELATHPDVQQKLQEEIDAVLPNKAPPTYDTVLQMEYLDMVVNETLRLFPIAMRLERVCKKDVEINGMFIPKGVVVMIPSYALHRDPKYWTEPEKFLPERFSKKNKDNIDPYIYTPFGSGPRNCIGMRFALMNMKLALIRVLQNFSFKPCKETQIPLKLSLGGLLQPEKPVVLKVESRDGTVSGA
T3 sequence (P03952 20-390 limits assumed): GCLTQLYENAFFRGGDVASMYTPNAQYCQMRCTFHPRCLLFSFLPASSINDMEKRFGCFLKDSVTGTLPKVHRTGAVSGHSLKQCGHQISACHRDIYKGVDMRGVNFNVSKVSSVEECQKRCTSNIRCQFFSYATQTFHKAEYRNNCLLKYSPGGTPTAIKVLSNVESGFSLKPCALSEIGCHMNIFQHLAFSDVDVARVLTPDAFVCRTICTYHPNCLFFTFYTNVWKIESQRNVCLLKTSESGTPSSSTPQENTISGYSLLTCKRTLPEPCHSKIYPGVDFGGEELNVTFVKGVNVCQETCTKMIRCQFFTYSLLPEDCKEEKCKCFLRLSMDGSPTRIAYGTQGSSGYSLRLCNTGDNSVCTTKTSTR
T3 sequence (P03952 391-638 limits assumed): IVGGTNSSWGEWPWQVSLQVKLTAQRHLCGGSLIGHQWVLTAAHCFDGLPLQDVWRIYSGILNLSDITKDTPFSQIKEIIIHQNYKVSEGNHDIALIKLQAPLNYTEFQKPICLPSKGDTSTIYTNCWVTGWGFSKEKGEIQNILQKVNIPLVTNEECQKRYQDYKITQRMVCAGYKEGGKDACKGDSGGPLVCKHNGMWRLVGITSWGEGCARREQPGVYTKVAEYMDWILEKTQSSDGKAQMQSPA
Cytochrome P450 2D6, sequence (P10635 whole entry): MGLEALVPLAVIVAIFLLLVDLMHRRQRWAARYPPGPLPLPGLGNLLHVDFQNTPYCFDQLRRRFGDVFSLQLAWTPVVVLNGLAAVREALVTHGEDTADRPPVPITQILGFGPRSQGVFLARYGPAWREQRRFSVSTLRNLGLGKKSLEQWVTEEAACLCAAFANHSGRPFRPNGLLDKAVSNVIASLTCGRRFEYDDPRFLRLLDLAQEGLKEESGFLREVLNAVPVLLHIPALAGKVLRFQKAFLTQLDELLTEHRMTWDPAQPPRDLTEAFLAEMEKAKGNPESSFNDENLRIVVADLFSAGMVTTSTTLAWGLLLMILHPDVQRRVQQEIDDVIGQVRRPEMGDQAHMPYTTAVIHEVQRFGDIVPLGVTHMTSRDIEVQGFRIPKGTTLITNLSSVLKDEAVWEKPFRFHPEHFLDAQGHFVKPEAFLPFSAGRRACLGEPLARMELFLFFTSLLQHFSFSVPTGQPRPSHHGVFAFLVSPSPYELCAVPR
Voltage-gated inwardly rectifying potassium channel KCNH2, sequence (Q12809 whole entry): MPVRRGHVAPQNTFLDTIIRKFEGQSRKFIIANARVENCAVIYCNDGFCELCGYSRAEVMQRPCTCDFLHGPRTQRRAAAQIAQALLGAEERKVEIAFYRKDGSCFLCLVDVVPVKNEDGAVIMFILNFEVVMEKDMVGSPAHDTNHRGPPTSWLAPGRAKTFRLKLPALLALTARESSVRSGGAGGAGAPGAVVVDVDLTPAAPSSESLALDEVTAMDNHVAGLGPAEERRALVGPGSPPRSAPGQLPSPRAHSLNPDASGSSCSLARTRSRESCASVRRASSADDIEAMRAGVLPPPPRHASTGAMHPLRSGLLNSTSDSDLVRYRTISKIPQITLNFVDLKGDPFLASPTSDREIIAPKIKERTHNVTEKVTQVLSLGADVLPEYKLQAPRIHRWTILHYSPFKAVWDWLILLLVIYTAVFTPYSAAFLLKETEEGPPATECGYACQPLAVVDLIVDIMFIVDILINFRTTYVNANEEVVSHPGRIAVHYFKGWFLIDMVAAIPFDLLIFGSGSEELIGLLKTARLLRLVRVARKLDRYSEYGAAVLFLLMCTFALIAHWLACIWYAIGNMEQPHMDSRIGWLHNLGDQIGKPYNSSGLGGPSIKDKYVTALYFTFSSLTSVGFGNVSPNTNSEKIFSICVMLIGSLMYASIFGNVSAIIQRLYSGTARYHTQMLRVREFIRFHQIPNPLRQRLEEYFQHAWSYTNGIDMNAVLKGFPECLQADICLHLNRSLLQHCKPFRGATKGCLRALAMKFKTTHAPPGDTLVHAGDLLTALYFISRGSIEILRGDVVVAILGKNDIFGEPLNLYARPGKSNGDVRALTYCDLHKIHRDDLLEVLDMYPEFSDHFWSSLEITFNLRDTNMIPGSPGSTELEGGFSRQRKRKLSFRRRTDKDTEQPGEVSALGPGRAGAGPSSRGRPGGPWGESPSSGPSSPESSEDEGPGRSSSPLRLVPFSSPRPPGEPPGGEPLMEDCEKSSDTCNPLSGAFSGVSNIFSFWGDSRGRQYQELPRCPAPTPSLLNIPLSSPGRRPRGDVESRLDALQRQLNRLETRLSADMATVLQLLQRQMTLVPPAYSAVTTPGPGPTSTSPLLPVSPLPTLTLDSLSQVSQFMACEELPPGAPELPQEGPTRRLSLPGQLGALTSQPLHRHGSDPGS
Cytochrome P450 2C9, sequence (P11712 whole entry): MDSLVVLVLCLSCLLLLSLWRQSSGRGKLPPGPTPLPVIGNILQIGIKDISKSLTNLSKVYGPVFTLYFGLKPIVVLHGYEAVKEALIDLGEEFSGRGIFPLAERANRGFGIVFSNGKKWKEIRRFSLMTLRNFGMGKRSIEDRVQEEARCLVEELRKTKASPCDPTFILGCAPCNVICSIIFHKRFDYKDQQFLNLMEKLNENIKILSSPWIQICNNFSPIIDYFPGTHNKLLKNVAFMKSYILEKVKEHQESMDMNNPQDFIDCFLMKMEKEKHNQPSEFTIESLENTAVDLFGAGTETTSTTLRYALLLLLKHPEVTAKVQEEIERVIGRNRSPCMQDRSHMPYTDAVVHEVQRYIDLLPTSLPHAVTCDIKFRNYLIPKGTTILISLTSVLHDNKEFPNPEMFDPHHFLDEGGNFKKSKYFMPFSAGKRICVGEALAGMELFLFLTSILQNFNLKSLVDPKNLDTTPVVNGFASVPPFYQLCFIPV
Cytochrome P450 2C19, sequence (P33261 whole entry): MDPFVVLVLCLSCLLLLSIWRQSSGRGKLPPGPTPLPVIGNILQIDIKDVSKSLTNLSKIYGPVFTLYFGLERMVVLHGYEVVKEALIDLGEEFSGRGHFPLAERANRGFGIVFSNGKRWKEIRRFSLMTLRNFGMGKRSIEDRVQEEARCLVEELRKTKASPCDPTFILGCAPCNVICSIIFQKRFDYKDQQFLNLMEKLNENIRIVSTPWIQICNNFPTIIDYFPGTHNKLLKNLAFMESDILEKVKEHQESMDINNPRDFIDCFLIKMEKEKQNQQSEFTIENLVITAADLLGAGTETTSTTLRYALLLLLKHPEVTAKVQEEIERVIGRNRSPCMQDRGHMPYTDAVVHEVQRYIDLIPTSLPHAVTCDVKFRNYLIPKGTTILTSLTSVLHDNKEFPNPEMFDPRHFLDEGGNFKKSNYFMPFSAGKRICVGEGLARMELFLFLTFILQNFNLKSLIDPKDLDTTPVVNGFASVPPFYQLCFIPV

As for `COc1ccnc(CNC(=O)c2cn(Cc3ccc(Cn4ccccc4=O)cc3)nc2C(F)(F)F)c1F`, the Papp in [1] was 17 10^-6 cm/s. Further, in data set [2], the microsomal intrinsic clearance was determined as 49 µL/min. Moreover, the Therm_solubility in data set [3] is 0.02 mg/mL; in data set [4], 0.69 mg/mL. The clearance in data set [5] amounted to 0.666 L/h/kg; in [6], 0.954 L/h/kg. The figures for the LBF in [7] and in data set [8] were 14% and 48%, respectively. Further, in [9], the Vdss amounted to 0.63 L/kg. In addition, the figures for the t1/2 in data set [10] and in data set [11] were 66 min and 54 min, respectively. The F in data set [12] is given as 97%; in [13] it was 32%. In addition, the concentration for half-maximal inhibition (IC50) in data set [14] is over 33 µM; at Cytochrome P450 1A2, over 25 µM; at Cytochrome P450 2C9, over 25 µM; at Cytochrome P450 2C19, over 25 µM; at Cytochrome P450 2D6, over 25 µM; on Cytochrome P450 3A4 [15], over 25 µM. In addition, the IC50 was over 25 µM at Cytochrome P450 3A4 [16] and 0.076 µM on Plasma kallikrein [17].

Turning to `COCc1nn(Cc2ccc(Cn3ccccc3=O)cc2)cc1C(=O)NCc1c(F)ccc(OC)c1F`, the Papp in [1] is on record as 18 10^-6 cm/s. The IC50 at Plasma kallikrein [18] is 0.006 µM; in data set [14], over 33 µM; on Cytochrome P450 1A2, over 25 µM; on Cytochrome P450 2B6, over 25 µM; on Cytochrome P450 2C8, 14 µM; on Cytochrome P450 2C9, 13 µM. In addition, the IC50 at Cytochrome P450 2C19 was over 25 µM; on Cytochrome P450 2D6, over 25 µM; at Cytochrome P450 3A4 [15], 19 µM; on Cytochrome P450 3A4 [16], 11 µM; against Plasma kallikrein [17], 0.5 µM. For the same compound, the microsomal intrinsic clearance in [2] worked out at 92 µL/min. For the same compound, the solubility (kinetic) in [19] and in [20] was over 0.12 mg/mL throughout. For the same compound, the Therm_solubility in data set [21] and in data set [22] was 0.009 mg/mL in each case. Also, the clearance is 1.42 L/h/kg in data set [5] and 1.47 L/h/kg in [6]. Further, the figures for the LBF in data set [7] and in data set [8] were 30% and 74%, respectively. Moreover, in data set [9], the Vdss is 0.36 L/kg. The compound further showed a t1/2 in [10] of 42 min. Also, the F in data set [12] is 64%; in data set [13], 16%.
